Assay results published in publication PMC3018684 (Free radical research, 2010).
Values belong to the compound of their own block, whether it stands above or below them.

What was measured:
purified human MPO = purified human MPO (Homo sapiens, UniProt P05164); assay: Inhibition kinetics of MPO-dependent TMB oxidation by thiol antioxidants; format: biochemical; details: for mode of inhibition of MPO-catalyzed oxidation of TMB: double reciprocal plots 1/V vs 1/[TMB]
Procedure, shortened: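 Purified human MPO (1.5 nM) incubated with test thiol at 0.1–1 μM. Activity measured as initial rate of TMB oxidation, with TMB varied from 20 to 180 μM. Data plotted as double reciprocal 1/V vs 1/[TMB] (Lineweaver-Burk) for each inhibitor level. Slopes of these lines replotted against inhibitor concentration to derive Ki.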

[1] = cited from earlier work
[2] = CF patients, 300/450 mg three times daily for 14 days; cited from earlier work
[3] = pH 7.4; cited from earlier work
MPO compound I and II = details: cited from earlier work; for rate constant k of reaction with compound I and II of MPO: both compound I and II
NF-κB = details: GSH 1 mM with CF sputum sol-phase 10 μl/ml, HBE1 cells
[4] = Ex vivo scavenging of N-chloramines in CF sputum sol-phase; set-up: species or system human; details: 2 μM antioxidant, 25 μl CF sputum sol-phase, 30 min
MPO in CF sputum = format: biochemical, human; details: extrapolated from IC50 in about 2000-fold diluted sputum (Fig 4)
ground state ferric MPO = details: cited from earlier work
[5] = inhalation in CF patients, secondary to acidic nature; no reference given; cited from earlier work
[6] = no reference given; cited from earlier work
[7] = oral 0.6–1.0 g three times daily for 4 weeks; cited from earlier work

Chain of purified human MPO (P05164 279-745 limits assumed): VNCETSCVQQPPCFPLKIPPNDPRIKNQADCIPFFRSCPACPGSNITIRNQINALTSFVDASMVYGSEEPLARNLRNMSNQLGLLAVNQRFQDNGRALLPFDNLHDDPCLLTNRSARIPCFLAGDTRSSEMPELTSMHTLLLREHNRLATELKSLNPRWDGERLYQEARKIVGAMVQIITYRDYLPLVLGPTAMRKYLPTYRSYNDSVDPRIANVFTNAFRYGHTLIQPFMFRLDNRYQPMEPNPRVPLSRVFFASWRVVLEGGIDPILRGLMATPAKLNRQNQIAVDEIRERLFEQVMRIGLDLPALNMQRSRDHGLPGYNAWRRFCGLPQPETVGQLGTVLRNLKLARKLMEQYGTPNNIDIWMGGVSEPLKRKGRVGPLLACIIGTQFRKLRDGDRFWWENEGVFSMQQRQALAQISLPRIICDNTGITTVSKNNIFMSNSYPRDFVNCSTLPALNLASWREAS
Chain of purified human MPO (P05164 165-273 limits assumed): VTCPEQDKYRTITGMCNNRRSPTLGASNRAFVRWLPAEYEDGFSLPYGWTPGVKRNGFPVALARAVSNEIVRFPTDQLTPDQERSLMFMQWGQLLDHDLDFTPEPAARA

Ki (purified human MPO): 80 nM
mode of inhibition of MPO-catalyzed oxidation of TMB (purified human MPO): competitive
Structure (SMILES): N[C@@H](CCC(=O)N[C@@H](CS)C(=O)NCC(=O)O)C(=O)O [GSH, glutathione]
rate constant k of reaction with taurine chloramine [1]: 115 ± 14 M⁻¹ s⁻¹
lung function after aerosolized GSH [2]: improved lung function
second-order rate constant for reaction with H2O2 [3]: 0.87 M⁻¹ s⁻¹
rate constant k of reaction with compound I and II of MPO (MPO compound I and II): 10^1–10^2 M^−1s^−1
p65 nuclear translocation induced by CF sputum (sol-phase) (NF-κB): inhibit p65 nuclear translocation
lowering of N-chloramine levels [4]: 62 ± 11%
respiratory tract lining fluid concentration required to inhibit MPO in the CF airway (MPO in CF sputum): 1 to 50 mM

Structure (SMILES): OO [H2O2]
rate constant k of reaction with ground state ferric MPO (ground state ferric MPO): 2.6e+07 M⁻¹ s⁻¹

Structure (SMILES): CC(=O)N[C@@H](CS)C(=O)O [NAC, N-acetylcysteine]
side effects on inhalation [5]: can induce bronchospasm
mode of inhibition of MPO-catalyzed oxidation of TMB (purified human MPO): non-competitive
rate constant k of reaction with taurine chloramine [1]: 46 ± 7 M⁻¹ s⁻¹
reactivity with taurine chloramine relative to GSH (times less reactive) [1]: approx. 2.5
pKa [6]: 2.2
second-order rate constant for reaction with H2O2 [3]: 0.16 M⁻¹ s⁻¹
rate constant k of reaction with compound I and II of MPO (MPO compound I and II): 10^1–10^2 M^−1s^−1
lung function, as assessed by FEV1 [7]: no improvement in lung function
neutrophil GSH content [7]: increased neutrophil GSH content
neutrophil influx in CF airways [7]: decreased neutrophil influx in CF airways
sputum IL-8 levels [7]: decreased sputum IL-8 levels
sputum elastase activity [7]: decreased sputum elastase activity
lowering of N-chloramine levels [4]: 80 ± 11%
respiratory tract lining fluid concentration required to inhibit MPO in the CF airway (MPO in CF sputum): 1 to 50 mM

Structure (SMILES): Cc1cc(-c2cc(C)c(N)c(C)c2)cc(C)c1N [TMB, 3, 3′, 5, 5′-tetramethylbenzidine]
rate constant of reaction with MPO compound I (MPO compound I and II): 3.6e+06 M⁻¹ s⁻¹
rate constant of reaction with MPO compound II (MPO compound I and II): 940000 M⁻¹ s⁻¹
